Results as given in publication PMC10619633 (Chemical Science, 2023).

Assays:
[1] = Spectroscopic properties and 1O2 quantum yield in MeCN; format: physicochemical; details: for Φ Δ (1O2 quantum yield): irradiation at 450 nm, [Ru(bpy)3]Cl2 as reference
A549 cells [2] = experiment: Cellular uptake by ICP-MS; format: cell-based, Human; details: A549, 5 μM, 4 h
How it was run: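 Test Os(II) complexes were added at 5 μM to A549 cells for 4 h under normoxic or hypoxic conditions. Uptake was quantified by ICP-MS from the cellular Ru/Os concentration. Experiments were done in triplicate.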

A549 cells [3] = experiment: Cellular uptake inhibition by acetazolamide pre-incubation, ICP-MS; format: cell-based, Human; details: A549, complex 5 μM 4 h, acetazolamide 50 μM 2 h pre-incubation
RPE-1 cells = experiment: Dark cytotoxicity, resazurin assay, non-cancerous RPE-1; format: cell-based; details: read-out: Cytotoxicity IC50 Dark, RPE-1, normoxia (20%)
[4] = Octanol/PBS partition coefficient; format: physicochemical; details: room temperature, PF6- salts
How it was run: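 Partitioning measured between octanol and PBS; PBS replaced water to limit pH effects on log P. Complexes were tested as PF6− salts, whereas the biological assays used chloride salts.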

A549 cells [5] = experiment: Cellular fraction; format: cell-based, Human; details: A549, 24 h co-incubation, nuclei/cytoplasm isolated, ICP-MS
How it was run: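 Test complexes were incubated with A549 cells for 24 h. Nuclei and cytoplasm were then isolated, and each fraction was analysed by ICP-MS for Ru or Os content to give the distribution between compartments. Experiments were done in triplicate.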

Solubility in water = format: physicochemical

| Molecule | Φ em (luminescence quantum yield) [1] [%] | λ em (emission maximum) [1] [nm] | τ (fluorescence lifetime) [1] [ns] | Φ Δ (1O2 quantum yield) [1] [%] | cellular uptake under hypoxic compared to normoxic conditions (A549 cells [2]) | impact of acetazolamide pre-incubation on cellular uptake (A549 cells [3]) | IC50 (RPE-1 cells) [µM] | log P (octanol/PBS partition coefficient) [4] | fraction localized within the cytoplasm (A549 cells [5]) | solubility in water (Solubility in water) |
| --- | --- | --- | --- | --- | --- | --- | --- | --- | --- | --- |
| [Cl][Ru][Cl].c1ccc(-c2ccccn2)nc1.c1ccc(-c2ccccn2)nc1.c1ccc(-c2ccccn2)nc1 [Ru(bpy)3, [Ru(bpy)3]Cl2, reference compound] | 8 | 608 | 159 | 77 | – | – | – | – | – | – |
| [Os(Bphen)2(bpy-(NH2)2)]2+(2PF6-) [complex 9] | – | – | – | – | notably reduced cellular uptake under hypoxic conditions | negligible | > 30 | – | – | – |
| [Os(Bphen)2(bpy-(NHCH2CH2NH2)2-L2)]2+(2PF6-).(L= N4-Succinoylsulfanilamide) [complex 12] | 0 | – | – | – | 1.3 times | notably reduced | > 100 | greater than 1 | over 80% | good solubility in water |
| [Os(Bphen)2(bpy-(NHCH2CH2NH2)2-L)]2+(2PF6-).(L= N4-Succinoylsulfanilamide) [complex 11] | 0 | – | – | – | – | notably reduced | > 100 | greater than 1 | – | good solubility in water |
| [Ru(Bphen)2(bpy-(NH 2)2)]2+(2PF6-) [complex 3] | – | – | – | – | – | negligible | > 100 | – | – | – |
| [Ru(Bphen)2(bpy-(NH CH 2CH2NH2)2-L2)]2+(2 P F 6-).(L= N4-Succinoylsulfanilamide) [complex 6] | 2 | 675 | 117 | 77 | – | notably reduced | > 100 | greater than 1 | over 80% | good solubility in water |
| [Ru(Bphen)2(bpy-(NH CH 2CH2NH2)2-L)]2+(2PF6-).(L= N4-Succinoylsulfanilamide) [complex 5] | 2 | 674 | 122 | 77 | – | notably reduced | > 100 | – | – | good solubility in water |
